# Assay results taken from the M2OR odorant receptor database.
# What was measured:
# Conditions in all cases: stereoisomer not certain
# UniProt Q8VGC6 = biological target: T1, UniProt Q8VGC6
# T1 sequence (whole entry): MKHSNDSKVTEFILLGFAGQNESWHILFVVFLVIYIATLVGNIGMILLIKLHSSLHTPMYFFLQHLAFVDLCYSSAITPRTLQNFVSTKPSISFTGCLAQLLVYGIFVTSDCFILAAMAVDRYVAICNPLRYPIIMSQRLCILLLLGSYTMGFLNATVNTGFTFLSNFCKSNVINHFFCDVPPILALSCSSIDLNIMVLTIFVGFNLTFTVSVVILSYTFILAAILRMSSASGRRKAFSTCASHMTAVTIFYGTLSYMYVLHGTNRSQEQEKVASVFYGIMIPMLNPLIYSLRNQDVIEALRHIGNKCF
# In short: (§1)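 Transient luciferase assays in mammalian cell lines were common, though methods varied by source. The values come from published papers and their supplementary material, with extra details from the original authors when needed. Responsive refers to a measured signal the original authors judged statistically different from baseline, and non-responsive (inactive) to the remainder.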
# UniProt Q8VGJ3 = biological target: T2, UniProt Q8VGJ3
# T2 sequence (whole entry): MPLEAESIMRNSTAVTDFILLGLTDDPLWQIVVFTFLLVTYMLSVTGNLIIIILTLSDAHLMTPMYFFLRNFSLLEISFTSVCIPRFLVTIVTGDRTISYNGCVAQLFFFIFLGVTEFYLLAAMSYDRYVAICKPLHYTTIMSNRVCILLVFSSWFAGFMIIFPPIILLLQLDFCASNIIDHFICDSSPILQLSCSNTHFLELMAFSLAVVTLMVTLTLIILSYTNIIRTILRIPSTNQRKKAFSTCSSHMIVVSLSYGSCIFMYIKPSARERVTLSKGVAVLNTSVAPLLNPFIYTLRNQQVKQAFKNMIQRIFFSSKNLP
# In short: as §1
# UniProt Q8VGL0 = biological target: T3, UniProt Q8VGL0
# T3 sequence (whole entry): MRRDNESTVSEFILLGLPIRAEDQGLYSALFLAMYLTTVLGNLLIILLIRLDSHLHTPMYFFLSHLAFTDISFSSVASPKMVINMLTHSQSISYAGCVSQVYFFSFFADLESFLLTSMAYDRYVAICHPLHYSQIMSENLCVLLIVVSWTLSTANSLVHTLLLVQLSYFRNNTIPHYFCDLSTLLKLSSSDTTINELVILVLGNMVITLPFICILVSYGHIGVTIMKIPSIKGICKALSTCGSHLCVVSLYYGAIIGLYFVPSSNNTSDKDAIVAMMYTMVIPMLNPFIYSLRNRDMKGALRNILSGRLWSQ
# In short: as §1
# UniProt Q8VGU3 = biological target: T4, UniProt Q8VGU3
# T4 sequence (whole entry): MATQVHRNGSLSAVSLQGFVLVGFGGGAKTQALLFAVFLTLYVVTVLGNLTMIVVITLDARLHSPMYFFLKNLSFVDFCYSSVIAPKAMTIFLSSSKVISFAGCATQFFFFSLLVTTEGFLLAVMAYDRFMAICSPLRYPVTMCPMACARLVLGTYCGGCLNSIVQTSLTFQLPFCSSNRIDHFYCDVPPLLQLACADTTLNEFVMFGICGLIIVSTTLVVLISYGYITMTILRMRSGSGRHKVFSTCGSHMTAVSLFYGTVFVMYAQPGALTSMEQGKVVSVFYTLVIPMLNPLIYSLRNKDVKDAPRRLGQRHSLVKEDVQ
# In short: as §1
# UniProt Q8VGV7 = biological target: T5, UniProt Q8VGV7
# T5 sequence (whole entry): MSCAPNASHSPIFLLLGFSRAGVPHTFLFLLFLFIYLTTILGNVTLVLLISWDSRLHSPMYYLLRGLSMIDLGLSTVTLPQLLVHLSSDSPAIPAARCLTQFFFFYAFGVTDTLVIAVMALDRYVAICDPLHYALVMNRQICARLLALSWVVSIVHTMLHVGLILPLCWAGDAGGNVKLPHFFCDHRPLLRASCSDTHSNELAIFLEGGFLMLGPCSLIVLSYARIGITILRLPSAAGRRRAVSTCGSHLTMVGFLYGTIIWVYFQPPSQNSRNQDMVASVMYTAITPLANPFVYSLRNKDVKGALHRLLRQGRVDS
# In short: as §1
# UniProt Q8VGX3 = biological target: T6, UniProt Q8VGX3
# T6 sequence (whole entry): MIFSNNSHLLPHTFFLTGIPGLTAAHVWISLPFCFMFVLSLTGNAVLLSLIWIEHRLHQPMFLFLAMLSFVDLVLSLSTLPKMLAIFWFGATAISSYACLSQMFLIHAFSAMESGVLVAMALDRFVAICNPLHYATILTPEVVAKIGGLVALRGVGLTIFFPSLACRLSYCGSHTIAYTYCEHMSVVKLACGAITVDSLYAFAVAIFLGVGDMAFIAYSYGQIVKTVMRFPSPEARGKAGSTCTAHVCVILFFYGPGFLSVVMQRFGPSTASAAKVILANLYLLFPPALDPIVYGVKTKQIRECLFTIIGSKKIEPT
# In short: as §1
# UniProt Q8VGX5 = biological target: T7, UniProt Q8VGX5
# T7 sequence (whole entry): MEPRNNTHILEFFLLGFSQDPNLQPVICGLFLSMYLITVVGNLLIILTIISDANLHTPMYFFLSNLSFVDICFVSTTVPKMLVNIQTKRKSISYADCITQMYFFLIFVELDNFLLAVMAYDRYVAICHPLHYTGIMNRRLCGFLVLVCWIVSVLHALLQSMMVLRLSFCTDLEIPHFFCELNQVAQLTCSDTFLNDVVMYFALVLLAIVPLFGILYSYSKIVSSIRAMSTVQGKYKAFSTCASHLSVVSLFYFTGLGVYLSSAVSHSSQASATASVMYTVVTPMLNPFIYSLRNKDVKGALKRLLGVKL
# In short: as §1
# 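Also: active if original authors judged signal statistically different from baseline.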
SMILES,odorant receptor agonist call (UniProt Q8VGC6),odorant receptor agonist call (UniProt Q8VGJ3),odorant receptor agonist call (UniProt Q8VGL0),odorant receptor agonist call (UniProt Q8VGU3),odorant receptor agonist call (UniProt Q8VGV7),odorant receptor agonist call (UniProt Q8VGX3),odorant receptor agonist call (UniProt Q8VGX5)
C=CC(=O)CCCCC,inactive,inactive,inactive,inactive,inactive,inactive,inactive
CSSSC,inactive,inactive,inactive,inactive,inactive,inactive,inactive
Cc1ccc(C(C)C)c(O)c1,inactive,inactive,inactive,inactive,inactive,active,inactive
COc1nccnc1C(C)C,inactive,inactive,inactive,inactive,inactive,inactive,inactive
CCCCCC(=Cc1ccccc1)C(OC)OC,inactive,inactive,inactive,inactive,inactive,inactive,inactive
C=CC(=C)CCC=C(C)C,inactive,inactive,inactive,inactive,inactive,inactive,inactive
CCCC=O,inactive,inactive,inactive,inactive,inactive,inactive,active
CCCCCC(C)O (centres undefined),inactive,inactive,inactive,inactive,inactive,inactive,inactive
CCC=CCCCCC=O,inactive,inactive,inactive,inactive,inactive,inactive,inactive
CCCCCCCCCCOC(C)=O,inactive,inactive,inactive,inactive,inactive,inactive,inactive
CC(=O)C1(C)CC2=C(CCCC2(C)C)CC1C (centres undefined),inactive,inactive,inactive,inactive,active,inactive,inactive
O=C(OCc1ccccc1)c1ccccc1O,inactive,inactive,inactive,inactive,inactive,inactive,inactive
CCc1ccc(O)cc1,inactive,inactive,inactive,inactive,inactive,inactive,inactive
c1ccc2ncccc2c1,inactive,inactive,inactive,inactive,inactive,inactive,active
CCCCCCC(C)O (centres undefined),inactive,inactive,inactive,inactive,inactive,inactive,inactive
CCN(CC)CC,inactive,inactive,inactive,inactive,inactive,inactive,inactive
CCCCCCC(C=O)=Cc1ccccc1,inactive,inactive,inactive,inactive,inactive,inactive,inactive
COc1nccnc1C,inactive,inactive,inactive,inactive,inactive,inactive,inactive
CC=CC(=O)C1=C(C)CCCC1(C)C,inactive,inactive,inactive,inactive,inactive,inactive,active

SMILES,odorant receptor agonist call (UniProt Q8VGC6),odorant receptor agonist call (UniProt Q8VGJ3),odorant receptor agonist call (UniProt Q8VGL0),odorant receptor agonist call (UniProt Q8VGU3),odorant receptor agonist call (UniProt Q8VGV7),odorant receptor agonist call (UniProt Q8VGX3),odorant receptor agonist call (UniProt Q8VGX5)
CC(=O)OCCc1ccccc1,inactive,inactive,inactive,inactive,active,inactive,inactive
C=C1C2CCC(C2)C1(C)C (centres undefined),inactive,inactive,inactive,inactive,inactive,inactive,inactive
Cc1occc1SSc1ccoc1C,inactive,inactive,inactive,inactive,inactive,inactive,inactive
Cc1ccccc1OC(=O)C(C)C,inactive,inactive,inactive,inactive,inactive,inactive,inactive
CC(=O)C=CC1=C(C)CCCC1(C)C,inactive,inactive,inactive,inactive,inactive,inactive,active
CCCCCCCCCCCO,inactive,inactive,inactive,inactive,inactive,inactive,inactive
CCOC(=O)CC(C)C,inactive,inactive,inactive,inactive,inactive,inactive,inactive
CCC(C)O (centres undefined),inactive,inactive,inactive,inactive,inactive,inactive,inactive
CNc1ccccc1C(=O)OC,inactive,inactive,inactive,inactive,inactive,inactive,active
CCCC(C)C(=O)OCC (centres undefined),inactive,inactive,inactive,inactive,inactive,inactive,inactive
CC(=O)OCc1ccc2c(c1)OCO2,active,inactive,inactive,inactive,inactive,inactive,inactive
CCCCCCCCCC=CC=O,inactive,inactive,inactive,inactive,inactive,inactive,inactive
OCCc1ccccc1,inactive,inactive,inactive,inactive,inactive,inactive,active
O=C(O)CCCCCBr,inactive,inactive,inactive,inactive,inactive,inactive,inactive
OCC=Cc1ccccc1,inactive,inactive,inactive,inactive,inactive,inactive,inactive
CCCCCC(C=O)=Cc1ccccc1,inactive,inactive,inactive,inactive,inactive,inactive,inactive
CC1CC=CCCCCCCCCCC(=O)C1 (centres undefined),inactive,inactive,inactive,inactive,inactive,inactive,inactive
Cc1ccc(C(C)C)cc1,inactive,inactive,inactive,inactive,inactive,inactive,inactive
